# According to ChEMBL document CHEMBL4130398, “Cyperaceae Species Are Potential Sources of Natural Mammalian Arginase Inhibitors with Positive Effects on Vascular Function” (J Nat Prod, 2017):
# Columns and labels:
# [1] = species: Bos taurus; assay: Inhibition of bovine liver arginase assessed as reduction in urea production at 100 uM using L-arginine as substrate after 60 mins in presence of MnCl2 by alpha-isonitrosopropiophenone reagent based spectrophotometric analysis relative to control
# Procedure, shortened: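 Purified bovine liver arginase I (0.025 U/μL in Tris-HCl 50 mM pH 7.5 with 0.1% BSA) with 10 mM MnCl2 cofactor, inhibitor from DMSO stock diluted in water, and L-arginine (0.05 M, pH 9.7). Incubated 60 min at 37 °C. Acid quench, then α-isonitrosopropiophenone at 100 °C for 45 min, A550. Activity relative to solvent control; three experiments in duplicate, mean ± SEM.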
# [2] = Inhibition of bovine liver arginase assessed as reduction in urea production using L-arginine as substrate after 60 mins in presence of MnCl2 by alpha-isonitrosopropiophenone reagent based spectrophotometric analysis; set-up: species or system Bos taurus
# Procedure, shortened: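 Purified bovine liver arginase I with MnCl2 (10 mM) in Tris-HCl pH 7.5/BSA buffer, L-arginine substrate (0.05 M, pH 9.7). Inhibitors from 70 mM DMSO stocks, final 0.1–1000 μM in the well. 60 min at 37 °C, then urea read with α-isonitrosopropiophenone at 550 nm. IC50 taken from semilog plots of inhibition relative to solvent control; three experiments in triplicate, mean ± SEM.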
SMILES,inhibition [1],IC50 [2]
OC[C@H]1O[C@@H](Oc2cc(/C=C/c3ccc(O)cc3)cc(O[C@@H]3O[C@H](CO)[C@@H](O)[C@H](O)[C@H]3O)c2)[C@H](O)[C@@H](O)[C@@H]1O,80 to 90%,
Oc1ccc([C@H]2Oc3cc(O)cc([C@@H]4[C@H](c5cc(O)cc(O)c5)[C@@H](c5ccc(O)cc5)O[C@@H]4c4ccc(O)cc4)c3[C@@H]2c2cc(O)cc3c2[C@@H](c2cc(O)cc(O)c2)[C@H](c2ccc(O)cc2)O3)cc1,80 to 90%,
N=C(NO)NCC[C@H](N)C(=O)O [NOR-NOHA],,1.7 µM
Oc1ccc(/C=C/c2cc(O)cc3c2[C@H](c2cc(O)cc(O)c2)[C@@H](c2ccc(O)cc2)O3)cc1,80 to 90%,27.8 µM
Oc1ccc([C@H]2c3c(O)cc(O)cc3[C@H]3c4c(cc(O)cc4[C@@H]2O)O[C@H]3c2ccc(O)cc2)cc1,80 to 90%,182 µM
Oc1ccc([C@H]2Oc3cc(O)cc([C@@H]4[C@H](c5cc(O)cc(O)c5)[C@@H](c5ccc(O)cc5)O[C@@H]4c4ccc(O)cc4)c3[C@@H]2c2cc(O)cc3c2[C@@H](c2cc(O)cc(O)c2)[C@H](c2ccc(O)c(O)c2)O3)cc1,80 to 90%,25.3 µM
Oc1cc(O)cc(/C=C/c2ccc(O)c(O)c2)c1 [PICEATANNOL],80 to 90%,12.6 µM
Oc1cc(O)cc([C@@H]2c3c(/C=C/c4ccc(O)c(O)c4)cc(O)cc3O[C@H]2c2ccc(O)c(O)c2)c1,80 to 90%,22.6 µM
Oc1cc(O)cc([C@@H]2[C@@H](c3ccc(O)c(O)c3)c3cc(O)c(O)cc3[C@@H]3c4c(O)cc(O)cc4[C@@H]4c5c(cc(O)cc5[C@H]32)O[C@H]4c2ccc(O)c(O)c2)c1,80 to 90%,12.2 µM
